Experiments:
LACTOSE, ANHYDROUS [1] = assay: (§1) Activity at Neisseria meningitidis lgtC by UV-VIS spectroscopy
Outline: (§2)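 Continuous coupled assay: UDP release from LgtC-catalysed galactose transfer (UDP-Gal donor) coupled to NADH oxidation, followed at 340 nm (ε = 6.22 mM–1cm–1) in a temperature-controlled spectrophotometer. Initial rates were fitted directly to obtain kinetic parameters (kcat, Km, kcat/Km).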

[2] = substrate: O=C(OC[C@H]1O[C@@H](O)[C@@H](O)[C@@H](O)[C@@H]1O)c1ccccc1; assay: as §1; outline: as §2
[3] = substrate: OC[C@H]1O[C@@H](O[C@H]2[C@H](O)[C@@H](O)[C@H](OCc3ccccc3)O[C@@H]2CO)[C@H](O)[C@@H](O)[C@@H]1O; assay: as §1; outline: as §2
[4] = substrate: O[C@@H]1[C@@H](O)[C@H](OCc2ccccc2)OC[C@H]1O; assay: as §1; outline: as §2
[5] = substrate: CCCCCCCCO[C@@H]1OC[C@@H](O)[C@H](O)[C@H]1O; assay: (§3) Ratio of Kcat to Km for Neisseria meningitidis lgtC; outline: as §2
[6] = substrate: CCCCCCCCO[C@@H]1O[C@H](CO)[C@@H](O)[C@H](O)[C@H]1O; assay: as §3; outline: as §2
[7] = substrate: CCCCCCCCO[C@@H]1O[C@H](CO)[C@H](O)[C@H](O)[C@H]1O; assay: as §3; outline: as §2
LACTOSE, ANHYDROUS [8] = assay: as §3; outline: as §2
[9] = substrate: O=C(OC[C@H]1O[C@@H](O)[C@@H](O)[C@@H](O)[C@@H]1O)c1ccccc1; assay: as §3; outline: as §2
[10] = substrate: O=C(O[C@@H]1CO[C@@H](O)[C@H](O)[C@H]1O)c1ccccc1; assay: as §3; outline: as §2
[11] = substrate: O=C[C@H](O)[C@@H](O)[C@@H](O)[C@H](O)CO; assay: as §3; outline: as §2
[12] = substrate: O=C[C@H](O)[C@@H](O)[C@H](O)CO; assay: as §3; outline: as §2
[13] = substrate: OC1OC[C@@H](O)[C@@H](O)[C@@H]1O; assay: as §3; outline: as §2
[14] = substrate: OC[C@H]1OC(O)[C@@H](O)[C@@H](O)[C@@H]1O; assay: as §3; outline: as §2
[15] = substrate: OC[C@H]1OC(O)[C@H](O)[C@@H](O)[C@@H]1O; assay: as §3; outline: as §2
[16] = substrate: OC[C@H]1OC(O)[C@H](O)[C@H](O)[C@@H]1O; assay: as §3; outline: as §2
[17] = substrate: OC[C@H]1O[C@@H](O[C@H]2[C@H](O)[C@@H](O)[C@H](OCc3ccccc3)O[C@@H]2CO)[C@H](O)[C@@H](O)[C@@H]1O; assay: as §3; outline: as §2
[18] = substrate: O[C@@H]1[C@@H](O)[C@H](OCc2ccccc2)OC[C@H]1O; assay: as §3; outline: as §2
[19] = substrate: O[C@@H]1[C@H](O)[C@@H](O)OC[C@H]1O; assay: as §3; outline: as §2
[20] = substrate: O[C@H]1[C@H](O)[C@@H](O)[C@H](O)[C@@H](O)[C@H]1O; assay: as §3; outline: as §2

B1: Alpha 1,4 galactosyltransferase (Neisseria meningitidis), Q8KHJ3 (protein)
chain: MDIVFAADDNYAAYLCVAAKSVEAAHPDTEIRFHVLDAGISEANRAAVAANLRGGGNIRFIDVNPEDFAGFPLNIRHISITTYARLKLGEYIADCDKVLYLDIDVLVRDSLKPLWDTDLGDNWLGACIDLFVERQNAYKQKIGMADGEYYFNAGVLLINLKKWRQHDIFKMACEWVEQYKDVMQYQDQDILNGLFKGGVCYANSRFNFMPTNDAFMANRFASRHTDPLYRDRTYTAMPVAVSHYCGPAKPWHRDCTAWGAERFTELAGSLTSVPEEWRGKLAVPHRVFPTKRMLQRWRRKLSARFLRKIY
- Km (LACTOSE, ANHYDROUS [1]): 40 mM
- kcat (LACTOSE, ANHYDROUS [1]): 160 s⁻¹
- Km [2]: 30 mM
- kcat [2]: 2.5 s⁻¹
- Km [3]: 35 mM
- kcat [3]: 1 s⁻¹
- Km [4]: 15 mM
- kcat [4]: 10 s⁻¹
- kcat/Km [5]: 367 M⁻¹ s⁻¹
- kcat/Km [6]: 23.3 M⁻¹ s⁻¹
- kcat/Km [7]: 63.3 M⁻¹ s⁻¹
- kcat/Km (LACTOSE, ANHYDROUS [8]): 4000 M⁻¹ s⁻¹
- kcat/Km [9]: 83.3 M⁻¹ s⁻¹
- kcat/Km [10]: 200 M⁻¹ s⁻¹
- kcat/Km [11]: 5 M⁻¹ s⁻¹
- kcat/Km [12]: 30 M⁻¹ s⁻¹
- kcat/Km [13]: 1.67 M⁻¹ s⁻¹
- kcat/Km [14]: 5 M⁻¹ s⁻¹
- kcat/Km [15]: 3.33 M⁻¹ s⁻¹
- kcat/Km [16]: 0.833 M⁻¹ s⁻¹
- kcat/Km [17]: 28.3 M⁻¹ s⁻¹
- kcat/Km [18]: 667 M⁻¹ s⁻¹
- kcat/Km [19]: 5 M⁻¹ s⁻¹
- kcat/Km [20]: 3.33 M⁻¹ s⁻¹

— ChEMBL document CHEMBL1221192, “Using substrate engineering to harness enzymatic promiscuity and expand biological catalysis” (Nat Chem Biol, 2006)
